Test [1] deals with Phosphatidylinositol 4,5-bisphosphate 3-kinase catalytic subunit alpha isoform (Homo sapiens, UniProt P42336). As to the kind of experiment: Inhibition of human PI3Kalpha using PIP2 as substrate in presence of ATP measured after 30 mins by HTRF assay. A digest of the protocol:
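HTRF kit assay. Enzyme incubated with 10 μM PIP2; reaction started by adding ATP and run 30 min at room temperature, then stop solution and detection mix added and luminescence read. Compounds kept as 10 mM DMSO stocks.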
(In general: TR-FRET usually uses a lanthanide donor and a delayed reading to cut background.)

Another test has as its system SJRH30. As to the kind of experiment: Antiproliferative activity against human Rh30 cells assessed as reduction in cell viability after 72 hrs by sulforhodamine B assay. The class given is functional, cell-based. The settings on record: SJRH30, 72 h. A digest of the protocol: (§1)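 SRB assay. Exponentially growing cells seeded at 3000–5000/well, compounds added serially diluted after 24 h, cultured 72 h. Cells fixed with 10% TCA, stained with SRB, dye dissolved in 10 mM Tris-HCl, absorbance read at 560 nm. Inhibition = (ODcontrol − ODtreated)/ODcontrol × 100%. IC50 is the mean of at least three independent tests.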
(In SRB staining, fixed cells bind dye roughly in proportion to their protein.)

The subject of a further test is A549. As to the kind of experiment: Antiproliferative activity against human A549 cells assessed as reduction in cell viability after 72 hrs by sulforhodamine B assay. The class given is functional, cell-based. Conditions: A549, 72 h. The essentials: as §1
Another test deals with NCI-H460. As to the kind of experiment: Antiproliferative activity against human NCI-H460 cells assessed as reduction in cell viability after 72 hrs by sulforhodamine B assay. The class given is functional, cell-based. Conditions: NCI-H460, 72 h. A digest of the protocol:
as §1

The next test deals with NCI-H522. As to the kind of experiment: Antiproliferative activity against human NCI-H522 cells assessed as reduction in cell viability after 72 hrs by sulforhodamine B assay. The settings on record: NCI-H522, 72 h. The class given is functional, cell-based. A digest of the protocol:
as §1

Another test has as its system NCI-H1650. As to the kind of experiment: Antiproliferative activity against human NCI-H1650 cells assessed as reduction in cell viability after 72 hrs by sulforhodamine B assay. The class given is functional, cell-based. The settings on record: NCI-H1650, 72 h. A digest of the protocol: as §1
The next test deals with NCI-H1975. As to the kind of experiment: Antiproliferative activity against human NCI-H1975 cells assessed as reduction in cell viability after 72 hrs by sulforhodamine B assay. The class given is functional, cell-based. The settings on record: NCI-H1975, 72 h. The essentials: as §1
A further test has as its system NCI-H23. As to the kind of experiment: Antiproliferative activity against human NCI-H23 cells assessed as reduction in cell viability after 72 hrs by sulforhodamine B assay. The class given is functional, cell-based. The settings on record: NCI-H23, 72 h. A digest of the protocol: as §1
Another test concerns NCI-H226. As to the kind of experiment: Antiproliferative activity against human H226 cells assessed as reduction in cell viability after 72 hrs by sulforhodamine B assay. Conditions: NCI-H226, 72 h. The class given is functional, cell-based. A digest of the protocol: as §1
The subject of a further test is Calu-3. As to the kind of experiment: Antiproliferative activity against human Calu3 cells assessed as reduction in cell viability after 72 hrs by sulforhodamine B assay. The class given is functional, cell-based. The settings on record: Calu-3, 72 h. The essentials:
as §1

A further test has as its system NCI-H358. As to the kind of experiment: Antiproliferative activity against human NCI-H358 cells assessed as reduction in cell viability after 72 hrs by sulforhodamine B assay. Conditions: NCI-H358, 72 h. The class given is functional, cell-based. The essentials: as §1
Test [2] can be described thus: Inhibition of human PI3Kgamma R459Q mutant using PIP2 as substrate in presence of ATP measured after 30 mins by HTRF assay.
Test [3] in a line: Inhibition of human PI3K p110alpha H1047R mutant/p85alpha using PIP2 as substrate incubated for 30 mins in presence of ATP by HTRF assay.
In another test the test system is SK-BR-3. As to the kind of experiment: Antiproliferative activity against human SK-BR-3 cells assessed as reduction in cell viability after 72 hrs by sulforhodamine B assay. The class given is functional, cell-based. A digest of the protocol: as §1
For another test, the system named is LoVo. As to the kind of experiment: Antiproliferative activity against human LoVo cells assessed as reduction in cell viability after 72 hrs by sulforhodamine B assay. The class given is functional, cell-based. The essentials: as §1
A further test relates to MDA-MB-231. As to the kind of experiment: Antiproliferative activity against human MDA-MB-231 cells assessed as reduction in cell viability after 72 hrs by sulforhodamine B assay. The class given is functional, cell-based. The essentials: as §1
For the next test, the system named is SK-OV-3. As to the kind of experiment: Antiproliferative activity against human SK-OV-3 cells assessed as reduction in cell viability after 72 hrs by sulforhodamine B assay. The class given is functional, cell-based. A digest of the protocol:
as §1

Another test concerns T47D. As to the kind of experiment: Antiproliferative activity against human T47D cells assessed as reduction in cell viability after 72 hrs by sulforhodamine B assay. The class given is functional, cell-based. The essentials: as §1
The next test concerns HCC1954. As to the kind of experiment: Antiproliferative activity against human HCC1954 cells assessed as reduction in cell viability after 72 hrs by sulforhodamine B assay. The class given is functional, cell-based. The essentials: as §1
The next test deals with BT-474. As to the kind of experiment: Antiproliferative activity against human BT-474 cells assessed as reduction in cell viability after 72 hrs by sulforhodamine B assay. The class given is functional, cell-based. The essentials:
as §1

The test system of the next test is MCF7. As to the kind of experiment: Antiproliferative activity against human MCF7 cells assessed as reduction in cell viability after 72 hrs by sulforhodamine B assay. The class given is functional, cell-based. The essentials:
as §1

For another test, the system named is PC-3. As to the kind of experiment: Antiproliferative activity against human PC-3 cells assessed as reduction in cell viability after 72 hrs by sulforhodamine B assay. The class given is functional, cell-based. A digest of the protocol: as §1
The next test deals with ZR-75-1. As to the kind of experiment: Antiproliferative activity against human ZR-75-1 cells assessed as reduction in cell viability after 72 hrs by sulforhodamine B assay. The class given is functional, cell-based. The essentials:
as §1

What is called IC50 is the concentration that inhibits the measured activity by half.

Activity calls are given as the source filed them. No cut-off for these calls is given here.

Chain of Phosphatidylinositol 4,5-bisphosphate 3-kinase catalytic subunit alpha isoform (P42336 whole entry, canonical isoform): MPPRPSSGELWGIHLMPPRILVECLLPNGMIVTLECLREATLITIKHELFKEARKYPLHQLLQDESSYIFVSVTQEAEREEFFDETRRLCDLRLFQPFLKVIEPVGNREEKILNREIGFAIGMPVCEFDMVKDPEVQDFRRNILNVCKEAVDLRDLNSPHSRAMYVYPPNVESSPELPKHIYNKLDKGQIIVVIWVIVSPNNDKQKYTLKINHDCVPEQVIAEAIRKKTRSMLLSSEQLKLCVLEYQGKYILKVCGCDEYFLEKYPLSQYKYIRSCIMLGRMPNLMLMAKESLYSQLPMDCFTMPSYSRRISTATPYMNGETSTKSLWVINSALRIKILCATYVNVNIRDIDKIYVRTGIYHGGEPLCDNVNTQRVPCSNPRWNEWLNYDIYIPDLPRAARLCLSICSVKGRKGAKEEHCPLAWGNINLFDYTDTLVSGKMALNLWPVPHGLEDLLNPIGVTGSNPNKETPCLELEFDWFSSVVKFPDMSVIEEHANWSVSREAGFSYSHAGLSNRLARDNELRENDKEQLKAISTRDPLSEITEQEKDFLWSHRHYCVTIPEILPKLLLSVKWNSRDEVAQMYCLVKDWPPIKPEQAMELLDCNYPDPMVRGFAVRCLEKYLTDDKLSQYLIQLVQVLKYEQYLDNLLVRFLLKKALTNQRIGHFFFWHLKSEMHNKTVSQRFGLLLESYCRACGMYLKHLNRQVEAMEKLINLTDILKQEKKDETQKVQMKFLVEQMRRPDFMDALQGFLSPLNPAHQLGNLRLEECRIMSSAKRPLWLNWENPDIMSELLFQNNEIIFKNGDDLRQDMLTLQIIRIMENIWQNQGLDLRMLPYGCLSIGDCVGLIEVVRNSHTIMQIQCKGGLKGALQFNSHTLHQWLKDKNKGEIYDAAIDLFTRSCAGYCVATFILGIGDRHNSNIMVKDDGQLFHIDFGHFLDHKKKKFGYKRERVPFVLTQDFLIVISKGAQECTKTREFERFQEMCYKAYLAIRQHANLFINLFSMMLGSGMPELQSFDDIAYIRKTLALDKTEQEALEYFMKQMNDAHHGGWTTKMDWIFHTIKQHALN

With `C=CC(=O)Nc1cc(C(F)(F)F)c(-c2nc(N3CCOCC3)c3cc(CN4CCN(S(C)(=O)=O)CC4)cn3n2)cn1`, the 50% inhibitory concentration (IC50) in test [1] stood at 19.9 nM; in the test on SJRH30, 710 nM.

Turning to `CN(C)C1CCN(C(=O)c2ccc(NC(=O)Nc3ccc(-c4nc(N5CCOCC5)c5cc(CN6CCN(S(C)(=O)=O)CC6)cn5n4)cc3)cc2)CC1`, the half-maximal inhibitory concentration (IC50) in test [1] is 39.6 nM; in the test on SJRH30 it was 80 nM.

In the case of `CS(=O)(=O)N1CCN(Cc2cc3c(N4CCOCC4)nc(-c4ccc(NC(=O)Nc5ccc(F)cc5)cc4)nn3c2)CC1`, the IC50 in the test with A549 amounted to 1640 nM; in the test on NCI-H460, 897 nM; in the test with NCI-H522 it was 1020 nM; in test [1] it was 105 nM; with NCI-H1650 it was 2300 nM; with SJRH30, 230 nM. Moreover, the half-maximal inhibitory concentration (IC50) in the test with NCI-H1975 worked out at 460 nM; with NCI-H23, 695 nM; in the test with NCI-H226, 1080 nM; in the test with Calu-3, 2360 nM; in the test with NCI-H358, 1290 nM.

Turning to `CN1CCN(C(=O)c2ccc(NC(=O)Nc3ccc(-c4nc(N5CCOCC5)c5cc(CN6CCN(S(C)(=O)=O)CC6)cn5n4)cc3)cc2)CC1`, the 50% inhibitory concentration (IC50) in the test with A549 came to 144 nM; in the test with NCI-H460 it was 293 nM; in the test on NCI-H522, 751 nM; in test [1], 41.1 nM; in the test with NCI-H1650 it was 344 nM; in the test on SJRH30, 70 nM. In addition, the IC50 with NCI-H1975 came out at 25 nM; in the test with NCI-H23, 52 nM; in the test on NCI-H226, 106 nM; in the test on Calu-3, 790 nM; in the test on NCI-H358, 187 nM.

For the compound `CS(=O)(=O)N1CCN(Cc2cc3c(N4CCOCC4)nc(-c4cnc(NC(=O)Oc5ccccc5)cc4C(F)(F)F)nn3c2)CC1`, the half-maximal inhibitory concentration (IC50) in test [1] turned out to be 44.4 nM; with SJRH30 it was 5070 nM.

Regarding `CS(=O)(=O)N1CCN(Cc2cc3c(N4CCOCC4)nc(-c4cnc(N)cc4C(F)(F)F)nn3c2)CC1`, the IC50 was 55.4 nM in test [1] and 880 nM in the test on SJRH30.

On to `CCOC(=O)Nc1cc(C(F)(F)F)c(-c2nc(N3CCOCC3)c3cc(CN4CCN(S(C)(=O)=O)CC4)cn3n2)cn1`, for which the half-inhibitory concentration (IC50) in test [1] was determined as 21 nM; in the test with SJRH30, 3270 nM.

For the compound `CCNC(=O)Nc1cc(C(F)(F)F)c(-c2nc(N3CCOCC3)c3cc(CN4CCN(S(C)(=O)=O)CC4)cn3n2)cn1`, the IC50 amounted to 41.7 nM in [1] and 390 nM in the test with SJRH30.

In the case of `CS(=O)(=O)N1CCN(Cc2cc3c(N4CCOCC4)nc(-c4cnc(NC(=O)Nc5ccc(F)cc5)cc4C(F)(F)F)nn3c2)CC1`, the IC50 in test [1] turned out to be 17.7 nM; in the test on SJRH30, 180 nM.

Turning to `CNC(=O)Nc1cc(C(F)(F)F)c(-c2nc(N3CCOCC3)c3cc(CN4CCN(S(C)(=O)=O)CC4)cn3n2)cn1`, the half-maximal inhibitory concentration (IC50) in [1] stood at 23.6 nM; with SJRH30, 150 nM.

Regarding `C[C@H]1COCCN1c1nc(-c2cnc(N)cc2C(F)(F)F)nn2cc(CN3CCN(S(C)(=O)=O)CC3)cc12`, the values for the IC50 (in [1]; in the test with SJRH30) were 50.5 nM and 970 nM, respectively.

As for `CS(=O)(=O)N1CCN(Cc2cc3c(N4CC5CCC(C4)O5)nc(-c4cnc(N)cc4C(F)(F)F)nn3c2)CC1`, the 50% inhibitory concentration (IC50) in test [1] came to 244 nM; in the test with SJRH30, 1780 nM.

For the compound `CN(C)C(=O)c1ccc(NC(=O)Nc2ccc(-c3nc(N4CCOCC4)c4cc(CN5CCN(S(C)(=O)=O)CC5)cn4n3)cc2)cc1`, the half-maximal inhibitory concentration (IC50) was 67.5 nM in [1] and 90 nM with SJRH30.

As for `Cc1nc(NC(=O)N2CCC[C@H]2C(N)=O)sc1-c1ccnc(C(C)(C)C(F)(F)F)c1` [ALPELISIB], the IC50 came to 7600 nM in the test on SJRH30, 1670 nM in test [2] and 10.9 nM in [3].

For `CS(=O)(=O)N1CCN(Cc2cc3nc(-c4cccc5[nH]ncc45)nc(N4CCOCC4)c3s2)CC1` [PICTILISIB], the concentration for half-maximal inhibition (IC50) is 2480 nM with A549; 1260 nM with NCI-H460; 2140 nM with NCI-H522; 4730 nM in the test on NCI-H1650; 478 nM in the test with SJRH30; 703 nM in the test with NCI-H1975. Further, the IC50 came out at 936 nM with NCI-H23, 5910 nM in the test on NCI-H226, 2870 nM in the test with Calu-3 and 1330 nM in the test with NCI-H358. The result in the test with SK-BR-3, in the test on LoVo, with MDA-MB-231, in the test with SK-OV-3, in the test on T47D and in the test with HCC1954 was Active. The outcome in the test with BT-474, with MCF7, in the test on PC-3 and in the test on ZR-75-1 was Active.

(Values after ChEMBL document CHEMBL4732078 (Eur J Med Chem, 2021).)
